From PubChem BioAssay come the findings set out here.

Results filed as inconclusive are left out. Activity calls are given as the source filed them.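 Rule for the calls, unless noted: active = viability at or below 27.92% in each of two runs, the all-compound median minus 4 SD; inconclusive = no clear call, values can overlap the other calls; inactive = the rest.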

Experiment [1] can be described thus: S. cerevisiae growth inhibition in permissive medium (OD615), pilot counter-assay for S. cerevisiae lifespan shortening project, permissive growth control (AID 705;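 active = growth inhibition above 25% in both replicates, a cutoff set 3 SD above the mean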). The following applies: OD615, 24 h, at 10 µM, stronger effect = higher value. An outline of the steps:
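System: Engineered DeaD yeast | Buffer or medium: SC raffinose/galactose permissive medium | Doses: 10 µM single dose, 0.25% DMSO | Times: 24 h exposure, 30 °C | Measured by: OD615 turbidity read | Read-out: Yeast growth inhibition indicated by reduced 24 h OD615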

The nature of experiment [2]: S. cerevisiae growth inhibition in restrictive medium, OD615, pilot screen, restrictive growth control, yeast lifespan reduction project (AID 706;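 active = growth inhibition above a set limit, 3 SD over mean compound inhibition, in both replicates, cut at about 43% in these data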;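 note: modified DeaD lifespan yeast strain shifted to restrictive glucose medium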). Conditions: OD615, 48 h, at 10 µM, stronger effect = higher value. An outline of the steps: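 Assay system: engineered S. cerevisiae DeaD strain; Buffer or medium: CSMM-D glucose medium; Dosing: 10 µM compound, 0.25% DMSO; Times: cell pre-growth 4 h, compound exposure 48 h, 30 °C; Detection: absorbance (optical density) measured at 615 nm.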

Experiment [3] can be described thus: doxorubicin toxicity protection in MRP-1 cells – H69AR cells, CellTiter-Glo, duplicate, MRP-1 activator project, pilot screen (AID 807;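 active = viability increase at or above a cutoff of the median across tested compounds plus 3 SD, cut at about 8.5% in these data, passing the limit was not always enough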;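 note: compound pretreatment 18-22 h then 72 h combined with doxorubicin; 0% = doxorubicin alone and 100% = vehicle without doxorubicin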). The following applies: H69AR viability with doxorubicin, CellTiter-Glo luminescence; at 10 µM; stronger effect = higher value.
A short description of experiment [4]: viability of HCT116 without oncogenic beta-catenin – human colon tumor cells, pilot screen (AID 823;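 active = cell viability at or below a set limit in both duplicate runs, the limit being the all-compound median minus 4 SD, cut at about 23% in these data, passing the limit was not always enough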;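 note: 0% = wells killed by 20 µM Hyamine and 100% = untreated DMSO cell wells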). Conditions: HCT116 beta-catenin knockout viability, CellTiter-Glo, 60 h; at 10 µM; stronger effect = lower value. (In general: Cellular ATP, detected with luciferase, serves as a proxy for viable cell number.)
Experiment [5] in a line: viability of PTEN-null HCT116 cells – cell-based, HCT116 clonal line, CellTiter-Glo, pilot screen (AID 824).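 Note: 0% = 20 µM Hyamine control and 100% = vehicle cell control.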 Conditions: HCT116 PTEN-deleted viability, 60 h, at 10 µM, stronger effect = lower value.
The nature of experiment [6]: RAM pathway blockade in budding yeast – dse1pr::URA3 reporter, 5-FOA selection, pilot screen (AID 869;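 active = inhibition over a set limit, the all-compound mean plus 3 SD, in both replicate runs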;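 note: 0% = DMSO wells with no growth and 100% = 10 µM 1-NA-PP1 with full growth; RAM network block rescues cells from 5-FOA so hits raise OD615 growth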). Conditions: S. cerevisiae dse1pr::URA3 5-FOA growth, OD615, 2 d; at 10 µM; stronger effect = higher value; strain carries analog-sensitive mutant Cbk1 kinase.
Experiment [7] can be described thus: MRP1 drug-resistance reversers in H69AR cells – cell-based, doxorubicin co-treatment, pilot screen (AID 601;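 active = viability loss from added drug above about 55%, and viability with drug at most 40%, in both replicates, limit read from the data, passing the limit was not always enough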). The following applies: CellTiter-Glo, 72 h, at 10 µM; for differential viability (reversal): stronger effect = higher value.
Experiment [8] can be described thus: yeast transport mutant growth inhibition pilot in 384-well plates, post-Golgi transport modulator project (AID 636; in the data active = inhibition above about 31%). Conditions: absorbance 615 nm, about 18 h, stronger effect = higher value.
Experiment [9] can be described thus: growth suppression of yeast trafficking mutant, preliminary HTS, modulators of trafficking downstream of Golgi apparatus project, 1536-format plate, OD 615 nm (AID 637; in the data active = inhibition above about 30%). Conditions: yeast transport mutant growth, absorbance 615 nm, 18 h; stronger effect = higher value.
Experiment [10] in a line: H69AR cell proliferation blockers – human, duplicate replicates, primary screen (AID 580;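 active = viability at or under a set limit in both replicates, limit being median viability minus 3 SD, cut at about 48% in these data, passing the limit was not always enough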;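 note: 100% = mean luminescence of untreated wells and 0% = no signal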). The following applies: H69AR lung tumor cells viability, ATP luminescence, 72 h; at 10 µM; stronger effect = lower value.
Where [11] appears, read: H69AR cells + 2 uM doxorubicin, measured here: viability with 2 uM doxorubicin, stronger effect = lower value.
Setting [12] is: H69AR cells, compound alone cytotoxicity.

In general, viability refers to a read-out of living cells in per cent, often relative to untreated cells. For orientation: inhibition means the relative decrease from the control value, in per cent. For `CCOC(=O)c1cc2c(=O)n3ccccc3nc2n(Cc2ccco2)c1=NC(=O)c1cccnc1`, the growth inhibition in experiment [1] is -1.49% (inactive); in experiment [2], 14% (inactive). Also, in experiment [3], the viability increase is 3.61% (inactive). Also, the viability in experiment [4] is 99.5% (inactive); in [5] it was 99% (inactive). In experiment [6], the inhibition was 1.91% (inactive).
Regarding `CCOc1ccccc1C(=O)Nc1ccc2nc(N3CCN(c4ncccn4)CC3)cc(C)c2c1`, the growth inhibition in experiment [1] was 5.8% (inactive); in experiment [2], -4.81% (inactive). Further, the viability increase in experiment [3] was -7.45% (inactive). Besides, the viability in experiment [4] is 4.33% (active); in experiment [5], 2.14% (active).
In the case of `Cc1csc(NC(=O)c2sc3nc(-c4cccs4)ccc3c2N)n1`, in [7] (H69AR cells + 2 uM doxorubicin), the differential viability (reversal) is -12.4% (inactive). The viability amounted to 60.3% in experiment [7] (setting [11]) and 47.9% in experiment [7] (setting [12]). In addition, the inhibition was 0% (inactive) in [8] and -6.35% (inactive) in experiment [9].
Turning to `N#CCCn1cc(C(CC(=O)c2ccc(Br)cc2)C(=O)O)c2ccccc21` (centres undefined), the results for the growth inhibition in experiment [1] and in [2] were 3.64% (inactive) and 4.21% (inactive), respectively. Further, the viability increase in experiment [3] is -3.05% (inactive). Moreover, the viability in [4] is 91.7% (inactive); in experiment [5], 96.4% (inactive). Besides, the inhibition in [6] is 1.56% (inactive).
For `CCCOc1cccc(C(=O)Nc2cccnc2)c1`, the values for the growth inhibition in [1] and in [2] were -6.8% (inactive) and -0.66% (inactive), respectively. In experiment [3], the viability increase is 3.16% (inactive). The values for the viability in experiment [4] and in [5] were 92.6% (inactive) and 96.2% (inactive), respectively. Further, in experiment [6], the inhibition was 0.93% (inactive).
For `CSc1nnc2c3ccccc3n(Cc3ccccc3)c2n1`, the viability in [10] was 31.6% (active); in experiment [7] (setting [11]), 30.3%; in experiment [7] (setting [12]), 31.6%. The differential viability (reversal) in experiment [7] (H69AR cells + 2 uM doxorubicin) was 1.23% (inactive). Moreover, the values for the inhibition in experiment [8] and in experiment [9] were -2.37% (inactive) and 2.54% (inactive), respectively.
On to `OCCNc1ncnc2c1c(-c1ccccc1)c(-c1ccccc1)n2Cc1ccco1`, for which the viability was 72.4% (inactive) in [10], 48.8% in experiment [7] (setting [11]) and 72.4% in experiment [7] (setting [12]). For the same compound, the differential viability (reversal) in experiment [7] (H69AR cells + 2 uM doxorubicin) was 23.7% (inactive). The inhibition was -5.66% (inactive) in experiment [8] and 15.7% (inactive) in [9].
For the compound `Cc1ccc(-c2nn(-c3ccccc3)cc2C2SCC(=O)N2Cc2ccccc2)o1` (centres undefined), the values for the growth inhibition in experiment [1] and in experiment [2] were -17.1% (inactive) and -9.89% (inactive), respectively. Also, the viability increase in experiment [3] is -0.06% (inactive). The viability in experiment [4] is 74.2% (inactive); in experiment [5] it was 68.9% (inactive). Further, the inhibition in experiment [6] is 0.94% (inactive).
As for `O=C1C2CCCN2C(c2ccc(F)cc2)N1c1ccc(Cl)cc1` (centres undefined), the results for the growth inhibition in [1] and in [2] were -13% (inactive) and -0.82% (inactive), respectively. For the same compound, in experiment [3], the viability increase is -2.59% (inactive). Also, the viability in experiment [4] is 76.5% (inactive); in [5] it was 67.8% (inactive). Further, in [6], the inhibition is 3.84% (inactive).
In the case of `O=C(O)c1ccc(CSc2nnc(COc3ccc(Cl)cc3Cl)o2)cc1`, the growth inhibition is 10.6% (inactive) in experiment [1] and 20.2% (inactive) in experiment [2]. Also, the viability increase in [3] is 2.94% (inactive). Moreover, the viability in experiment [4] is 103% (inactive); in experiment [5] it was 94.1% (inactive). The inhibition in [6] is 1.22% (inactive).
Regarding `CC[C@@H]1C(=O)OC[C@@H]1Cc1cncn1C`, the inhibition in experiment [8] was -3.12% (inactive); in experiment [9], -5.5% (inactive).
Regarding `O=C(CSc1nnnn1-c1ccccc1)Nc1nsc(-c2ccc(Cl)cc2)n1`, the differential viability (reversal) in [7] (H69AR cells + 2 uM doxorubicin) was -0.79% (inactive). The figures for the viability in experiment [7] (setting [11]) and in [7] (setting [12]) were 54.8% and 54%, respectively. Moreover, the figures for the inhibition in experiment [8] and in experiment [9] were 0.39% (inactive) and 3.33% (inactive), respectively.
Take `Cc1cccc(C)c1OCc1nnc(SCC(=O)Nc2nccs2)o1`: the growth inhibition in experiment [1] was -0.12% (inactive); in experiment [2], 0.57% (inactive). For the same compound, the viability increase in [3] was -1.15% (inactive). The viability in experiment [4] was 94% (inactive); in experiment [5], 87.4% (inactive). In addition, the inhibition in experiment [6] is 2.88% (inactive).
Take `CN(C)c1ccc(CN(C)C2CCCCC2)cc1`: the figures for the growth inhibition in [1] and in [2] were 2.59% (inactive) and -6.2% (inactive), respectively. Besides, the viability increase in [3] is -1.65% (inactive). Moreover, the viability in [4] is 93.1% (inactive); in [5] it was 89.7% (inactive). Further, the inhibition in experiment [6] was 1.46% (inactive).
For the compound `COC(=O)c1c(NC(=O)C2CC2)sc2c1CCCC2`, the results for the growth inhibition in [1] and in [2] were 4.15% (inactive) and 17% (inactive), respectively. In addition, the viability increase in experiment [3] was -4.82% (inactive). The viability in experiment [4] is 95.1% (inactive); in [5], 81.7% (inactive). Also, in experiment [6], the inhibition was 1.37% (inactive).
For the compound `COC(=O)c1ccc(CSc2ccc3nnc(-c4cccc(F)c4)n3n2)o1`, the results for the growth inhibition in experiment [1] and in experiment [2] were 6.12% (inactive) and 49% (active), respectively. The viability increase in experiment [3] was -3.24% (inactive). For the same compound, the viability in experiment [4] is 87.9% (inactive); in [5], 91.4% (inactive). For the same compound, in experiment [6], the inhibition is -0.025% (inactive).
Regarding `Clc1ccccc1-c1nnc2sc(-c3ccncc3)nn12`, the results for the growth inhibition in [1] and in experiment [2] were -1.33% (inactive) and 19.3% (inactive), respectively. Besides, the viability increase in [3] is -3.61% (inactive). The results for the viability in experiment [4] and in [5] were 106% (inactive) and 90.8% (inactive), respectively. Also, the inhibition in experiment [6] was 0.635% (inactive).
Regarding `CC1CCN(c2nc3c(c(=O)[nH]c(=O)n3C)n2CCCc2ccccc2)CC1`, the values for the growth inhibition in [1] and in experiment [2] were -15.8% (inactive) and -41.8% (inactive), respectively. The viability increase in experiment [3] was -3.5% (inactive). In addition, the viability in [4] is 79.9% (inactive); in experiment [5] it was 72.9% (inactive). In addition, the inhibition in [6] was 1.45% (inactive).
With `COC(=O)C1=C(N)N(c2ccc(F)cc2)C2=C(C(=O)CCC2)C1c1ccc2c(c1)OCO2` (centres undefined), the growth inhibition in experiment [1] is -6.41% (inactive); in experiment [2] it was -5.16% (inactive). In addition, the viability increase in experiment [3] was -0.72% (inactive). Moreover, the viability is 84.9% (inactive) in [4] and 86% (inactive) in experiment [5]. For the same compound, the inhibition in [6] is 3.19% (inactive).
`COc1ccc(NC(=O)c2nnn(Cc3ccc(SC)cc3)c2N)c(OC)c1`: the values for the growth inhibition in experiment [1] and in [2] were -1.88% (inactive) and -10.7% (inactive), respectively. Besides, in experiment [3], the viability increase is -0.11% (inactive). For the same compound, the viability is 100% (inactive) in [4] and 93.1% (inactive) in experiment [5]. Further, the inhibition in experiment [6] is 4.42% (inactive).
For the compound `COc1ccccc1OCCSc1nnnn1-c1ccc(C)cc1`, the values for the growth inhibition in experiment [1] and in experiment [2] were -13.8% (inactive) and -6.1% (inactive), respectively. The viability increase in experiment [3] was 0.71% (inactive). Also, the viability is 79.5% (inactive) in [4] and 78.7% (inactive) in experiment [5]. Besides, in experiment [6], the inhibition is 2.32% (inactive).
